Experimental data from article PMC10921549 (Journal of Agricultural and Food Chemistry, 2024).

Assays:
OR8H1 = biological target: T1, OR8H1 (Homo sapiens, UniProt Q8NGG4); assay: HEK-293 cell-based cAMP luminescence; conditions: for KFO library screening response of OR8H1 (2σ-threshold): each KFO 300 μmol/L, normalized to OR8H1 response to 30 μmol/L TDN; for agonist validation by concentration–response relation on OR8H1: human OR8H1
T1 sequence (Q8NGG4 1-311): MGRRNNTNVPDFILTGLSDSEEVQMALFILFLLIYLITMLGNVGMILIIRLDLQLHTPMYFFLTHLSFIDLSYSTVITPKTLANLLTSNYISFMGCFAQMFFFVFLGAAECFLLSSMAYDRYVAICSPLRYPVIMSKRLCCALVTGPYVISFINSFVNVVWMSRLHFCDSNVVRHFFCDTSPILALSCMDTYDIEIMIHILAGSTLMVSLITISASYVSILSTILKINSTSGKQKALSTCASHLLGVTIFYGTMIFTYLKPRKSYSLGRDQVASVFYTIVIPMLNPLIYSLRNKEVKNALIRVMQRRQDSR
In short: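 In HEK-293 cells expressing recombinant human OR8H1 with GloSensor cAMP luciferase, each of 180 GC-pure food odorants is applied at 300 μmol/L (n = 1, triplicate). After basal subtraction, mock is subtracted and responses are normalized to the 30 μmol/L reference agonist signal; the hit threshold is 2σ. For concentration–response, EC50 comes from a nonlinear Hill fit (slope ≤2.9, weighted by 0.1/SD). Results are mean ± SD.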

ecOR8H1 = assay: HEK-293 cAMP luminescence assay, horse ortholog ecOR8H1; type: cell-based, Equus caballus (horse)
In short: (§1)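 HEK-293 cells (37 °C, 5% CO2, 100% humidity; high-glucose DMEM, 10% FBS, 2 mM L-glutamine, penicillin/streptomycin) transiently express the OR ortholog with a GloSensor cAMP luciferase, and luminescence is read after odorant application. Basal signal is subtracted, data are normalized to a reference odorant–receptor maximum, and mock is subtracted. EC50 comes from a Hill fit weighted by 0.1/SD, with slope ≤2.9. Results are mean ± SD; surface expression is checked by flow cytometry.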

[1] = test system: 386 human OR types and 380 of their most frequent variants; assay: Screening of TDN against OR library of 766 cDNAs; type: cell-based; conditions: 100 μmol/L TDN, 766 OR cDNAs
ptOR8H1 = assay: HEK-293 cAMP luminescence assay, chimp ortholog ptOR8H1; type: cell-based, Pan troglodytes (chimpanzee); conditions: for response of chimp orthologue (concentration–response): ptOR8H1
In short: as §1

[2] = cited from earlier work
OR2W1 = conditions: present study and ref 50; cited from earlier work

Compound `COc1nccnc1C(C)C` [Compound 3, 2-methoxy-3-propan-2-ylpyrazine] has an EC50 (OR8H1) of 147 ± 8.64 µM.
With `Cc1ccc2c(c1)C=CCC2(C)C` [TDN, 1,1,6-trimethyl-1,2-dihydronaphthalene] the “response of horse orthologue to TDN” value (ecOR8H1) was “nonresponding”, the “receptor activation above 3σ-threshold in OR library screening” value [1] was “exclusively activated a single OR above a 3σ-threshold: OR8H1” and the EC50 (OR8H1) was 32 ± 6.09 µM. For the same compound, the EC50 (ptOR8H1; chimp ptOR8H1 in HEK-293, n = 3) was 37.8 ± 29.1 µM, the “response of chimp orthologue (concentration–response)” value (“response of chimp orthologue” for short) (ptOR8H1) was “responded” and the “efficacy lower than at the human receptor” value (ptOR8H1; ptOR8H1 versus human OR8H1) was roughly 7 fold. For the same compound, the “odor (detection) threshold in Riesling wine” value ([2]; Riesling wine) was 2.3 µg/L, the “odor threshold, originally reported” value [2] was 20 µg/L and the detection threshold ([2]; spiked model wine) was 2 µg/L.
With `CC1=CCC(C(C)(C)S)CC1` (stereo not drawn) [Compound 8, 2-(4-methylcyclohex-3-en-1-yl)propane-2-thiol] the EC50 (OR8H1) was 206 ± 80.8 µM and the “response of chimp orthologue” value (ptOR8H1) was “responded”.
For `C=CCc1ccc(OC)c(OC)c1` [Compound 2, 1,2-dimethoxy-4-prop-2-enylbenzene], the EC50 (OR8H1) is listed as 114 ± 20.1 µM and the “activation of OR2W1” value (OR2W1) is listed as “did not activate”.
For `C=C(C)[C@@H]1CC=C(C)C(=O)C1` [Compound 6, (5R)-2-methyl-5-prop-1-en-2-ylcyclohex-2-en-1-one], the EC50 (OR8H1) was 193 ± 9.52 µM, the “KFO library screening response of OR8H1 (2σ-threshold)” value (OR8H1) was “false-negative responder” and the “agonist validation by concentration–response relation on OR8H1” value (OR8H1) was “agonist of OR8H1”.
For `CC(=O)OCCc1ccccc1` [2-phenylethyl acetate], the “KFO library screening response of OR8H1 (2σ-threshold)” value (OR8H1) was “did not activate OR8H1”.
In the case of `CC(C)c1ccc(C=O)cc1` [Compound 7, 4-Propan-2-ylbenzaldehyde], the EC50 (OR8H1) is given as 92 ± 11.7 µM, the “activation of OR2W1” value (OR2W1) is given as “did not activate” and the “response of chimp orthologue” value (ptOR8H1) is given as “responded”.
In the case of `C=C(C)c1ccc(C)cc1` [Compound 1, 1-methyl-4-(prop-1-en-2-yl)benzene], the EC50 (OR8H1) is reported as 336 ± 74.9 µM.
For `CC(=O)c1ccc2ccccc2c1` [2-acetylnaphthalene], the “agonist validation by concentration–response relation on OR8H1” value (OR8H1) was “agonist for OR8H1”.
For `CCCc1ccc(O)c(OC)c1` [Compound 5, 2-methoxy-4-propylphenol], the “odor threshold (OT in water/EtOH (60/40))” value ([2]; water/EtOH (60/40)) is given as 1.9 ^b[35] μg/kg.
